Results as given in paper PMC3132447 (Diabetes, Obesity & Metabolism, 2011).
Marks after values point to notes of the source that are not given here.

Legend:
[1] = tested on: obese subjects with type 2 diabetes; assay: Postprandial plasma glucose after a standardized test meal; type: in vivo, human; details: n = 30; for Time to 10% of total glucose AUC / Time to 20% of total glucose AUC / Time to ΔGLUmax: 0.2 U/kg s.c. before standardized meal, obese T2DM, median
Method in brief: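 Same crossover, fasting, 0.2 U/kg s.c. premeal dosing and standardized 692-kcal meal. Plasma glucose was sampled at −20, −10 and 0 min, every 10 min to 2 h, then every 15 min to 6 h. AUCs used the linear trapezoidal rule; incremental AUCs and GLUmax used ANOVA (subject, treatment, sequence, period). Ratio 90% CIs used Fieller's theorem on untransformed data; times used Wilcoxon with Hodges–Lehmann 90% CI.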

[2] = tested on: NEFA; assay: Non-esterified fatty acid; type: in vivo, human; details: for Mean NEFA concentration after subsequent increase / Time of lowest mean NEFA concentration: 0.2 U/kg s.c. before standardized meal; for Mean NEFA concentration after subsequent increase: after the nadir, within 6-h period; for Time of lowest mean NEFA concentration / Mean NEFA concentration at start (before decrease): obese T2DM; for Mean NEFA concentration at start (before decrease): baseline
Method in brief: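 Obese T2DM adults (n = 30) fasted 12 h with oral agents withheld. In a randomized two-way crossover with a 7-day washout, they received 0.2 U/kg s.c. of test insulin analogue within 2 min before a 692-kcal meal (54% carbohydrate, 17% protein, 28% lipid) eaten within 30 min. Plasma NEFA was sampled from −20 min to 6 h by validated kit; mean profiles.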

[3] = tested on: obese subjects with type 2 diabetes; assay: Hypoglycaemia and adverse events; type: in vivo, human; details: for Severe hypoglycaemia / Subjects with hypoglycaemia with blood glucose below 56 mg/dl / Subjects with an episode of hypoglycaemia 3–6 h after insulin administration: 0.2 U/kg s.c.; for Subjects with an episode of hypoglycaemia 3–6 h after insulin administration: blood glucose <70 mg/dl
[4] = Serum insulin analogue concentrations after subcutaneous bolus; type: in vivo, human; details: n = 30; for Time to fraction of total insulin AUC (10%) / Time to fraction of total insulin AUC (20%) / Tmax (time to peak insulin concentration) / Insulin AUC0–1 h/AUC0–6 h, geometric mean / Insulin AUC0–2 h/AUC0–6 h, arithmetic mean (value in brackets) / Insulin AUC0–2 h/AUC0–6 h, geometric mean / Insulin AUC0–4 h/AUC0–6 h, arithmetic mean (value in brackets) / Insulin AUC0–4 h/AUC0–6 h, geometric mean: 0.2 U/kg s.c. before standardized meal, obese T2DM; for Time to fraction of total insulin AUC (10%) / Time to fraction of total insulin AUC (20%) / Tmax (time to peak insulin concentration): median; for Insulin AUC0–1 h/AUC0–6 h, geometric mean / Insulin AUC0–2 h/AUC0–6 h, arithmetic mean (value in brackets) / Insulin AUC0–2 h/AUC0–6 h, geometric mean / Insulin AUC0–4 h/AUC0–6 h, arithmetic mean (value in brackets) / Insulin AUC0–4 h/AUC0–6 h, geometric mean: serum analogue
Method in brief: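 Same crossover and 0.2 U/kg s.c. premeal dosing in obese T2DM (n = 30). Serum test insulin analogue was measured by an analogue-specific kit at a central laboratory over 6 h. Non-compartmental analysis gave Cmax, Tmax and linear-trapezoidal AUC fractions. Ratios with 90% CI used ANOVA on ln-transformed data; times used Hodges–Lehmann 90% CI for median differences.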

[5] = subcutaneously injected; cited from earlier work
[6] = point estimate (90% CI), Fieller's Theorem, untransformed data
[7] = point estimate (90% CI), Hodges and Lehmann method
[8] = point estimate (90% CI), ln-transformed data

| Substance | Time to 10% of total glucose AUC [1] | Time to 20% of total glucose AUC [1] | Time to ΔGLUmax [1] | Mean NEFA concentration after subsequent increase [2] | Time of lowest mean NEFA concentration [2] | Mean NEFA concentration at start (before decrease) [2] | Severe hypoglycaemia [3] | Subjects with hypoglycaemia with blood glucose below 56 mg/dl [3] | Subjects with an episode of hypoglycaemia 3–6 h after insulin administration [3] | Time to fraction of total insulin AUC (10%) [4] | Time to fraction of total insulin AUC (20%) [4] | Tmax (time to peak insulin concentration) [4] | Insulin AUC0–1 h/AUC0–6 h, geometric mean [4] | Insulin AUC0–2 h/AUC0–6 h, arithmetic mean (value in brackets) [4] | Insulin AUC0–2 h/AUC0–6 h, geometric mean [4] | Insulin AUC0–4 h/AUC0–6 h, arithmetic mean (value in brackets) [4] | Insulin AUC0–4 h/AUC0–6 h, geometric mean [4] | also measured |
| --- | --- | --- | --- | --- | --- | --- | --- | --- | --- | --- | --- | --- | --- | --- | --- | --- | --- | --- |
| insulin aspart | 40.0 ^† min | 65.0 ^† min | 59.5 ^† min | 0.31 mmol/L | 120 min | 0.51 mmol/L | no cases of severe hypoglycaemia requiring intervention | eight | 15 subjects | 60.5 ^† min | 91.0 ^† min | 93.0 ^† min | 11% | 3.6% | 35% | 4.3% | 77% | Time of the remaining hypoglycaemia episodes after administration ([3]; episodes outside 3–6 h, one value per episode): 60 min |
| insulin glulisine | 40.0 ^† min | 67.5 ^† min | 60.0 ^† min | 0.32 mmol/L | 180 min | 0.50 mmol/L | no cases of severe hypoglycaemia requiring intervention | Five | 10 subjects | 60.0 ^† min | 90.0 ^† min | 120.0 ^† min | 14% | 3.6% | 36% | 4.3% | 78% | GLUmax, mean ratio glulisine/aspart [1, 6]: 94% (90–99); Glucose AUC0–1 h, mean ratio glulisine/aspart [1, 6]: 94% (90–99); Glucose AUC0–1 h/AUC0–6 h, mean ratio glulisine/aspart [1, 6]: 95% (92–99); Glucose AUC0–2 h/AUC0–6 h, mean ratio glulisine/aspart [1, 6]: 96% (94–99); Glucose AUC0–4 h/AUC0–6 h, mean ratio glulisine/aspart [1, 6]: 99% (97–100); Glucose AUC0–6 h, mean ratio glulisine/aspart [1, 6]: 98% (95–104); ΔGLUmax, mean ratio glulisine/aspart [1, 6]: 81% (70–100); Time to 10% of total glucose AUC, median difference glulisine vs aspart [1, 7]: -2 min; Time to 20% of total glucose AUC, median difference glulisine vs aspart [1, 7]: 0 (−4 to 3) min; Time to ΔGLUmax, median difference glulisine vs aspart [1, 7]: -5 min; GLUmax, mean difference glulisine vs aspart ([1]; point estimate (90% CI), analysis of variance, untransformed data): -11 mg/dL; Tmax, median difference glulisine vs aspart [4, 7]: 17 min; Insulin AUC0–1 h/AUC0–6 h, mean ratio glulisine/aspart [4, 8]: 127% (106–152); Insulin AUC0–2 h/AUC0–6 h, mean ratio glulisine/aspart [4, 8]: 103% (95–110); Insulin AUC0–4 h/AUC0–6 h, mean ratio glulisine/aspart [4, 8]: 101% (99–103) |
| regular human insulin [RHI] |  |  |  |  |  |  |  |  |  |  |  |  |  |  |  |  |  | Duration of action [5]: > 8 h; Time of peak effect after dosing [5]: 3 h |
